# In ChEMBL document CHEMBL4229483, “Synthesis and evaluation of an orally available "Y"-shaped biaryl peroxisome proliferator-activated receptor δ agonist” (Bioorg Med Chem, 2018):
# Molecular target: T1, Peroxisome proliferator-activated receptor delta (Homo sapiens, UniProt Q03181)
# T1 sequence (Q03181 whole entry): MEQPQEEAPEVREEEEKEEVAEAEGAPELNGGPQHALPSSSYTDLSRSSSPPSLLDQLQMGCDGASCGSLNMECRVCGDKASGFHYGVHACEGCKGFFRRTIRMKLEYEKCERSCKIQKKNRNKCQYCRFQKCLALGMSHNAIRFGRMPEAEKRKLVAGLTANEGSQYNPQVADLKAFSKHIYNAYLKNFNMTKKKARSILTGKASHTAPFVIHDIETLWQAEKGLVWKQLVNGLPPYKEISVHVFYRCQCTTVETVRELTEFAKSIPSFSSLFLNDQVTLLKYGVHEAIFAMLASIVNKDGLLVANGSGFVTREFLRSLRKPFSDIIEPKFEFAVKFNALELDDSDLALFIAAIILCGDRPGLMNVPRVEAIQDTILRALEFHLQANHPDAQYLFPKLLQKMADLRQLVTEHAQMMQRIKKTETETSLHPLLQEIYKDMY
# Test: Transactivation of human PPARdelta expressed in monkey CV-1 cells coexpressing TK-PPRE-Luc after 24 hrs by luciferase reporter gene assay
# Type: cell-based
# Procedure, shortened: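 Agonist activity tested in transiently transfected CV-1 cells by reporter assay. EC50 is the molar concentration giving 50% of the maximal reporter activity.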
row,SMILES,EC50 [µM]
1,Cc1cc(SC(Cc2cc(C(F)(F)F)ccc2F)c2ccc(-c3ccc(F)cc3)cc2)ccc1OCC(=O)O (stereo not drawn),0.038

# Molecular target: T2, Peroxisome proliferator-activated receptor gamma (Homo sapiens, UniProt P37231)
# T2 sequence (P37231 whole entry): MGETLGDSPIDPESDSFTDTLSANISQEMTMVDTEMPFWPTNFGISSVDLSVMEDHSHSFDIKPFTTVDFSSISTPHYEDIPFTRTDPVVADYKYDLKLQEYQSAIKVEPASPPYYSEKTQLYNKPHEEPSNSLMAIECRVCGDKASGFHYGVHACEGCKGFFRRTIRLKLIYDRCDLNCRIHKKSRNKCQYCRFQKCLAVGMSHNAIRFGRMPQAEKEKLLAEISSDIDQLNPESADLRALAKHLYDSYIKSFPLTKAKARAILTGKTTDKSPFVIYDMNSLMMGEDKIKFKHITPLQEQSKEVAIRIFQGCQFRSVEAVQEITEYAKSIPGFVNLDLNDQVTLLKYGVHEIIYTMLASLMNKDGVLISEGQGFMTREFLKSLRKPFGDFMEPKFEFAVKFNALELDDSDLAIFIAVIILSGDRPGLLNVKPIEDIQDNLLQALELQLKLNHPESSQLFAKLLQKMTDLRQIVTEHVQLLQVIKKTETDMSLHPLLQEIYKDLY
# Test: Transactivation of human PPARgamma expressed in monkey CV-1 cells coexpressing TK-PPRE-Luc after 24 hrs by luciferase reporter gene assay
# Type: cell-based
row,SMILES,EC50 [µM]
1,Cc1cc(SC(Cc2cc(C(F)(F)F)ccc2F)c2ccc(-c3ccc(F)cc3)cc2)ccc1OCC(=O)O (stereo not drawn),> 10

# Molecular target: T3, Peroxisome proliferator-activated receptor alpha (Homo sapiens, UniProt Q07869)
# T3 sequence (Q07869 whole entry): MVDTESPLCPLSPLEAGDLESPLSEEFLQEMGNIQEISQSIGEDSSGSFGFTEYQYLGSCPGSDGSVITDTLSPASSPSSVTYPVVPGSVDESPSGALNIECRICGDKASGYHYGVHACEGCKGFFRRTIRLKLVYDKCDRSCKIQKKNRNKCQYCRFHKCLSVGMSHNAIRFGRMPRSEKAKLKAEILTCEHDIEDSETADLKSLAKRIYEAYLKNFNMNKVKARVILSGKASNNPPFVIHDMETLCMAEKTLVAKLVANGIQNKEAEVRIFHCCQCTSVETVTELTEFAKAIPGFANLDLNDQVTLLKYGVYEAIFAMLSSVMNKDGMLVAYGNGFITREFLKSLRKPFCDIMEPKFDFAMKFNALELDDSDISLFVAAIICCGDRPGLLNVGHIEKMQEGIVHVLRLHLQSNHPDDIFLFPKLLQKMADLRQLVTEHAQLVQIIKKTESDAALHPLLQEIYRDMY
# Test: Transactivation of human PPARalpha expressed in monkey CV-1 cells coexpressing TK-PPRE-Luc after 24 hrs by luciferase reporter gene assay
# Type: cell-based
row,SMILES,EC50 [µM]
1,Cc1cc(SC(Cc2cc(C(F)(F)F)ccc2F)c2ccc(-c3ccc(F)cc3)cc2)ccc1OCC(=O)O (stereo not drawn),> 10
